This note sets out measurements from ChEMBL document CHEMBL4316597, “Design, Synthesis, and Biological Evaluation of Itaconic Acid Derivatives as Potential Anti-Influenza Agents” (J Med Chem, 2019).

Activity calls are given as the source filed them. The calls are words filed in the database; no cut-off is given here.

Data set [1] has as its system Influenza A virus. Kind of data set: Inhibition of viral protein synthesis in Influenza A virus (A/WSN/33) infected in MDCK cells assessed as effect on NP protein level at 10 uM measured up to 9 hrs post infection by Western blot analysis. Format: functional, organism-based. The note with it: A/WSN/1933(H1N1). The method in brief: (§1)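 MDCK cells (5 × 10^5/well) infected with A/WSN/33 at MOI 0.1, washed twice, then held in E0 with or without 10 μM compound. Lysed in Triton X-100/deoxycholate buffer, equal protein separated by SDS-PAGE, and immunoblotted for viral proteins with GAPDH as loading control. Time-course harvests up to 9 h pi.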
For orientation: A western blot detects proteins with antibodies after separation by electrophoresis.

For data set [2], the system named is Influenza A virus. Kind of data set: Inhibition of viral protein synthesis in Influenza A virus (A/WSN/33) infected in MDCK cells assessed as effect on PA protein level at 10 uM measured up to 9 hrs post infection by Western blot analysis. In kind it is functional, organism-based. The note with it: A/WSN/1933(H1N1). In short, it runs like this:
as §1

In data set [3] the test system is Influenza A virus. Description: Inhibition of viral protein synthesis in Influenza A virus (A/WSN/33) infected in MDCK cells assessed as effect on NS1 protein level at 10 uM measured up to 9 hrs post infection by Western blot analysis. Format: functional, organism-based. The note with it: A/WSN/1933(H1N1). In short, it runs like this: as §1
A further data set relates to Erythrocyte. Kind of data set: Induction of hemagglutination in guinea pig RBC at serial dilution from 50 uM after 1 hr by HAI assay. Format: cell-based, Cavia porcellus. In short, it runs like this:
(§2)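 Virus titrated on 0.5% guinea pig RBCs to define 1 HA unit; 4 HA units used. Compound two-fold serially diluted from 50 µM and mixed with virus for 30 min at room temperature, or tested without virus for direct agglutination. 0.5% RBCs then added and agglutination scored after 1 h. DMSO/RBC-only and virus-only controls included.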

Data set [4] in a line: Selectivity ratio of CC50 for MDCK cells to EC50 for pandemic Influenza A virus A/TW/2235/09 (H1N1) SO4. In kind it is toxicity. Particulars: dog, read-out: Ratio CC50/EC50. In short, it runs like this:
(§3)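 MDCK cells (2 × 10^4/well, E10, 16–24 h) infected at nine-fold TCID50 with compound for 72 h, 37 °C, 5% CO2. Cells were fixed in 4% paraformaldehyde and stained with crystal violet; EC50 is from Reed–Muench. For CC50, cells had compound alone for 72 h, then MTT 3 h, DMSO, A570, Reed–Muench. SI = CC50/EC50; three independent experiments.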

Data set [5] concerns Influenza A virus. Kind of data set: Antiviral activity against Influenza A virus A/TW/3446/02 (H3N2) infected in MDCK cells after 72 hrs by crystal violet-staining based assay. In kind it is functional, organism-based. In short, it runs like this: (§4)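 Cells seeded at 2 × 10^4/well in E10 (DMEM, 10% FBS), 16–24 h at 37 °C/5% CO2, washed with DPBS, then infected at nine-fold TCID50 with or without serial compound concentrations. Influenza is run in MDCK and enterovirus/rhinovirus in RD. Incubated 72 h, fixed in 4% paraformaldehyde, stained with 0.1% crystal violet, and read for cell density. EC50 = 50% CPE inhibition by Reed–Muench; mean ± S.D. of at least three runs.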

The nature of data set [6]: Selectivity ratio of CC50 for MDCK cells to EC50 for pandemic Influenza A virus A/TW/90206/09 (H1N1) SO4. Format: toxicity. Particulars: dog, read-out: Ratio CC50/EC50. The method in brief: as §3
Another data set relates to enterovirus D68. Kind of data set: Antiviral activity against Enterovirus D68 TW/2795/2014 clade B3 infected in human RD cells after 72 hrs by crystal violet-staining based assay. Format: functional, organism-based. Particulars: Enterovirus D, TW/2795/2014 clade B3, RD. In short, it runs like this:
as §4

Another data set has as its system MDCK. Description: Inhibition of CRM1 in MDCK cells infected with Influenza A virus (A/WSN/33) assessed as reduction in CRM1-mediated viral protein nuclear export by measuring reduction in NP protein distribution to cytoplasm at 10 uM measured after 9 hrs post infection by IF-staining based microscopy. Format: cell-based. The note with it: Canis lupus familiaris. In short, it runs like this:
(§5)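 MDCK cells grown on coverslips (2 × 10^5/well, 16 h), infected at MOI 0.1 for 1 h, washed, then kept in E0 with test compound (1 or 10 μM) or LMB 10 nM; DMSO 0.05% as mock. Fixed at 9 h pi in 4% paraformaldehyde and immunostained for M1, NP, NS2 or PA (1:50), with Hoechst nuclear stain. Viewed by confocal microscopy at 63×. NP nuclear/cytoplasmic intensity ratio quantified; three independent experiments.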

The test system of data set [7] is Influenza A virus. Kind of data set: Inhibition of viral protein sub-cellular distribution in Influenza A virus (A/WSN/33) infected in MDCK cells assessed as reduction in M1 protein distribution to cytoplasm at 10 uM measured after 9 hrs post infection by IF-staining based microscopy. In kind it is functional, organism-based. Particulars: A/WSN/1933(H1N1). The method in brief: as §5

Data set [8] in a line: Selectivity ratio of CC50 for MDCK cells to EC50 for Influenza A virus A/TW/00642/14. Format: toxicity. Particulars: dog, read-out: Ratio CC50/EC50. The method in brief: as §3
Another data set has as its system Enterovirus A71. Description: Antiviral activity against Enterovirus A71 TW/2231/1998 infected in human RD cells after 72 hrs by crystal violet-staining based assay. In kind it is functional, organism-based. Particulars: Enterovirus A, TW/2231/1998, RD. The method in brief:
as §4

For data set [9], the system named is Influenza A virus. Description: Antiviral activity against pandemic Influenza A virus A/TW/90206/09 (H1N1) SO4 infected in MDCK cells after 72 hrs by crystal violet-staining based assay. In kind it is functional, organism-based. The note with it: A/TW/90206/09 (H1N1) SO4, MDCK. The method in brief:
as §4

Data set [10] is described as follows: Cytotoxicity against human RD cells assessed as cell death after 72 hrs by MTT assay. Format: cell-based. The method in brief:
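MDCK or RD cells at 2 × 10^4/well in E10, overnight at 37 °C/5% CO2, DPBS wash, then exposed to graded compound concentrations for 72 h. MTT added for 3 h, formazan dissolved in DMSO, absorbance read at 570 nm. CC50 (50% cell death) by Reed–Muench.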
For orientation: Formazan colour is commonly taken as a measure of viable cells.

Data set [11] has as its system Influenza A virus. Kind of data set: Inhibition of viral protein synthesis in Influenza A virus (A/WSN/33) infected in MDCK cells assessed as effect on NS2 protein level at 10 uM measured up to 9 hrs post infection by Western blot analysis. The note with it: A/WSN/1933(H1N1). Format: functional, organism-based. The method in brief: as §1
The target of data set [12] is Hemagglutinin (Influenza A virus) (UniProt B4URE7). Kind of data set: Inhibition Influenza A virus (A/WSN/33) HA infected in guinea pig RBC assessed as reduction in hemagglutination at serial dilution from 50 uM after 1 hr by HAI assay. Particulars: Influenza A virus (A/WSN/1933(H1N1)). In short, it runs like this:
as §2

For data set [13], the system named is Influenza A virus. Kind of data set: Inhibition of viral RNA synthesis in Influenza A virus (A/WSN/33) infected in MDCK cells at 10 uM measured up to 9 hrs post infection by RT-qPCR analysis. In kind it is functional, organism-based. Particulars: A/WSN/1933(H1N1). The method in brief: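 MDCK monolayers (5 × 10^5/well) infected with A/WSN/33, then given 10 μM compound during or after infection. Total RNA extracted with TRIzol at 0, 3, 6 and 9 h pi. Viral RNA quantified by RT-qPCR with M1-specific primers, GAPDH used for quantitative standards. Representative of three independent experiments.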
(In general: Real-time PCR tracks product formation cycle by cycle.)

Data set [14] relates to Influenza A virus. Description: Inhibition of viral protein synthesis in Influenza A virus (A/WSN/33) infected in MDCK cells assessed as effect on M1 protein level at 10 uM measured up to 9 hrs post infection by Western blot analysis. In kind it is functional, organism-based. The note with it: A/WSN/1933(H1N1). In short, it runs like this: as §1
The test system of data set [15] is Influenza A virus. Description: Inhibition of viral protein sub-cellular distribution in Influenza A virus (A/WSN/33) infected in MDCK cells assessed as reduction in NS2 protein distribution to cytoplasm at 10 uM measured after 9 hrs post infection by IF-staining based microscopy. The note with it: A/WSN/1933(H1N1). Format: functional, organism-based. The method in brief: as §5

Data set [16] is described as follows: Selectivity ratio of CC50 for MDCK cells to EC50 for Influenza A virus A/TW/3446/02 (H3N2). Format: toxicity. Particulars: dog, read-out: Ratio CC50/EC50. The method in brief:
as §3

Sequence of Hemagglutinin (Influenza A virus) (B4URE7 as listed by the source): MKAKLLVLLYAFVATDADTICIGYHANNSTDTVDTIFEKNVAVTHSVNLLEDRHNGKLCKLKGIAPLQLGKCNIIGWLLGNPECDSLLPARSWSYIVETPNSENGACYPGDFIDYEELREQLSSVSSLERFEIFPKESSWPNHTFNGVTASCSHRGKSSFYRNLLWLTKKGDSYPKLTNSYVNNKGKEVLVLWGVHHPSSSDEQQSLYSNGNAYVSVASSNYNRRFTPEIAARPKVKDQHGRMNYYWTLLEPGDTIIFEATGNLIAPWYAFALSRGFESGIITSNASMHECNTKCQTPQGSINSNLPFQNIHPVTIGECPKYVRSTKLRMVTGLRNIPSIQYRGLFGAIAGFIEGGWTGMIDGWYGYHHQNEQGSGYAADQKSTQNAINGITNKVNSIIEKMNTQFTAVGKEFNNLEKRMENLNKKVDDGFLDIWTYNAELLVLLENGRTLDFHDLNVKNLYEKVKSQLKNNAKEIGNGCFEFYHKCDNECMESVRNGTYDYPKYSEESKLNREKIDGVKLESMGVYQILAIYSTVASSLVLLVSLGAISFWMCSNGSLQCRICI

Turning to `C=C(CC(=O)Nc1ccc(F)cc1F)C(=O)Nc1ccc(F)cc1F`, the inhibition entry (with Influenza A virus [1]; in the data set on Influenza A virus [2]; in the data set with Influenza A virus [3]; in the data set on Influenza A virus [7]; in the data set with Influenza A virus [11]; in data set [12]) was “inactive” throughout. The inhibition entry in the data set on Influenza A virus [13], in the data set on Influenza A virus [14] and in the data set on Influenza A virus [15] was “inactive” throughout. Moreover, the Activity entry with Erythrocyte is “Non-Toxic”. For the same molecule, the selectivity ratio stood at 36 in [4], 28 in data set [6], 25 in data set [8] and 18 in data set [16]. Moreover, the EC50 (in general, the concentration needed to bring the measured effect to its halfway point) in the data set with Influenza A virus [5] was 4.6 µM; in the data set on enterovirus D68, above 50 µM; in the data set on Enterovirus A71, 4.5 µM; in the data set on Influenza A virus [9] it was 2.98 µM. Further, the inhibition entry in the data set with MDCK is “Active”. In data set [10], the CC50 (in general, the concentration that lowers cell viability or growth by half) at 72 h worked out at 74.6 µM.
